ChEMBL document CHEMBL2021845, “Targeting anthracycline-resistant tumor cells with synthetic aloe-emodin glycosides” (ACS Med Chem Lett, 2011)
Activity calls are given as the source filed them. The rule behind the calls is not given here.

Tests used:
[1] = tested on: Nucleic Acid; assay: Binding affinity to Escherichia coli pBR322 DNA assessed as DNA unwinding at 5 to 10 uM after 15 mins by agarose gel electrophoresis; format: nucleic-acid assay
[2] = tested on: SK-OV-3; assay: Cytotoxicity against human SKOV3 cells after 24 hrs by XTT assay; format: functional, cell-based; conditions: SK-OV-3, 24 h
[3] = tested on: Nucleic Acid; assay: Binding affinity to Escherichia coli pBR322 DNA assessed as DNA migration at 200 uM after 15 mins by agarose gel electrophoresis; format: nucleic-acid assay
Summary of the method: (§1)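 Supercoiled plasmid pBR322 DNA was preincubated with compound at 200 or 20 μM. Samples were run on a 1% agarose gel for 4 h at 70 V and stained with ethidium bromide. Unwinding was judged qualitatively from the shift in migration of supercoiled DNA against a no-drug lane.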

[4] = tested on: OVCAR-3; assay: Cytotoxicity against human OVCAR3 cells after 24 hrs by XTT assay; format: functional, cell-based; conditions: OVCAR-3, 24 h
[5] = Cytotoxicity against human NAR cells after 24 hrs by XTT assay; format: functional, cell-based
[6] = tested on: MCF7; assay: Cytotoxicity against human MCF7 cells after 24 hrs by XTT assay; format: functional, cell-based; conditions: MCF7, 24 h
[7] = tested on: MOLT-4; assay: Cytotoxicity against human MOLT4 cells after 24 hrs by XTT assay; format: functional, cell-based; conditions: MOLT-4, 24 h
[8] = tested on: SK-OV-3; assay: Cytotoxicity against human SKOV3 cells assessed as cell viability at 20 uM after 24 hrs by XTT assay; format: functional; conditions: SK-OV-3, 24 h, read-out: Activity
[9] = tested on: OVCAR-3; assay: Cytotoxicity against human OVCAR3 cells assessed as induction of cell death at 10 uM after 24 hrs by trypan blue dye exclusion test; format: functional, cell-based
Summary of the method: (§2)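 Cells were incubated with 10 μM compound for 24 h. A trypan blue dye exclusion test in cell suspension then counted total and dye-stained (dead) cells against an untreated control.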

[10] = Toxicity in Wistar rat erythrocytes assessed as hemolysis at 50 uM after 1 hr; format: cell-based, Erythrocyte; conditions: read-out: Activity
[11] = Cytotoxicity against human lymphocytes assessed as cell viability after 3 hrs by XTT assay relative to untreated control; format: cell-based; conditions: Lymphocyte
Summary of the method: (§3)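 Normal human lymphocytes from two individual donors were exposed to compound for 24 h or for a 3 h incubation. Viability was expressed relative to an untreated-cell control, and IC50 was derived per blood sample.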

[12] = Cytotoxicity against human lymphocytes assessed as cell viability after 24 hrs by XTT assay relative to untreated control; format: cell-based; conditions: Lymphocyte; summary of the method: as §3
[13] = tested on: NAR; assay: Cytotoxicity against human NAR cells assessed as induction of cell death at 10 uM after 24 hrs by trypan blue dye exclusion test; format: functional, cell-based; summary of the method: as §2
[14] = Cellular uptake in doxorubicin-resistant human NAR cells at 5 uM after 2 hrs by confocal microscopic analysis; format: ADME, cell-based
Summary of the method: (§4)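 P-gp-overexpressing NAR ovarian cancer cells were incubated with 5 μM compound for 2 h, then fixed in paraformaldehyde. Plasma membranes were stained with carbocyanine tracer DiD. Confocal imaging used Ex/Em 488/525 nm for the drug and 640/685 nm for DiD, to localize drug in membrane versus cell interior.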

[15] = Cytotoxicity against human lymphocytes assessed as cell viability at 20 uM after 24 hrs by XTT assay relative to untreated control; format: cell-based, Lymphocyte; conditions: read-out: Activity
Summary of the method: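 Normal human lymphocyte samples from two individuals; 24 h incubation with compound at 20 μM; viability expressed relative to an untreated cell control.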

[16] = tested on: OVCAR-3; assay: Cytotoxicity against human OVCAR3 cells assessed as cell viability at 20 uM after 24 hrs by XTT assay; format: functional; conditions: OVCAR-3, 24 h, read-out: Activity
[17] = tested on: NAR; assay: (§5) Cytotoxicity against doxorubicin-resistant human NAR cells assessed as cell viability at 100 uM after 24 hrs by XTT assay; format: functional
Summary of the method: (§6)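 NAR ovarian cancer cells with P-glycoprotein efflux pump overexpression; 24 h exposure to compound up to 100 μM; cell viability read-out.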

[18] = Drug uptake in doxorubicin-resistant human NAR cell plasma membrane at 5 uM after 2 hrs by confocal microscopic analysis; format: ADME, cell-based; summary of the method: as §4
[19] = tested on: MCF7; assay: Cytotoxicity against doxorubicin-resistant human MCF7 cells assessed as cell viability at 20 uM after 24 hrs by XTT assay; format: functional; conditions: MCF7, 24 h, read-out: Activity
[20] = tested on: Nucleic Acid; assay: Binding affinity to Escherichia coli pBR322 DNA assessed as DNA migration at 20 uM after 15 mins by agarose gel electrophoresis; format: nucleic-acid assay; summary of the method: as §1
[21] = as §5; format: functional; conditions: read-out: Activity; summary of the method: as §6

Row | SMILES | Activity [1] | IC50 [2] | Activity [3] | IC50 [4] | IC50 [5] | IC50 [6] | IC50 [7] | viability at 20 µM [8] | Activity [9] | hemolysis at 1 h, 50 µM [10] | Activity [13] | viability at 24 h, 20 µM [15] | viability at 20 µM [16] | viability at 20 µM [19] | other results
1 | C[C@H]1O[C@@H](OCc2cc(O)c3c(c2)C(=O)c2cccc(O)c2C3=O)C[C@@H](N)[C@@H]1O | inactive | > 20 µM | inactive | 6.4 µM | > 100 µM | 11.9 µM | 7.6 µM | 92% |  |  |  |  |  |  | 
2 | C[C@@H]1O[C@@H](OCc2cc(O)c3c(c2)C(=O)c2cccc(O)c2C3=O)C[C@H](N)[C@H]1O | inactive | 6.9 µM | inactive | 5.2 µM | 8.6 µM | 7.1 µM | 5.8 µM |  | Active | 3% | Active |  |  |  | IC50 [11]: 3000 nM; IC50 [12]: 3000 nM; Drug uptake [14]: Active
3 | COc1cccc2c1C(=O)c1c(O)c3c(c(O)c1C2=O)C[C@@](O)(C(=O)CO)C[C@@H]3O[C@H]1C[C@H](N)[C@H](O)[C@H](C)O1 [DOXORUBICIN] |  | > 20 µM | Active | > 20 µM | > 100 µM | > 20 µM | 0.2 µM | 63% | inactive | 2% | inactive | 100% | 61% | 83% | Activity [17]: inactive; Drug uptake [18]: Active; Activity [20]: Active
4 | C[C@@H]1O[C@@H](OCc2cc(O)c3c(c2)C(=O)c2cccc(O)c2C3=O)C[C@@H](N)[C@H]1O | inactive | 13.5 µM | inactive | 15.7 µM | 18 µM | 12.7 µM | 5.4 µM |  |  |  |  |  |  |  | 
5 | O=C1c2cccc(O)c2C(=O)c2c(O)cc(CO)cc21 [ALOE-EMODIN] |  | > 20 µM | inactive | > 20 µM | > 100 µM | > 20 µM | > 20 µM | 98% |  | 0% |  | 77% |  | 77% | viability at 100 µM [21]: 78%
6 | C[C@H]1O[C@@H](OCc2cc(O)c3c(c2)C(=O)c2cccc(O)c2C3=O)C[C@H](N)[C@@H]1O | inactive | > 20 µM | inactive | > 20 µM | 28.3 µM | > 20 µM | 12.8 µM | 84% |  |  |  |  | 60% | 83% | 
